Reference: ChEMBL document CHEMBL4513216, “Probing the Open Global Health Chemical Diversity Library for Multistage-Active Starting Points for Next-Generation Antimalarials” (ACS Infect Dis, 2020)

Assay: Toxicity liver stage against HepG2, at 10uM
Assay type: cell-based
Parameters: test concentration 10 uM, cell line HepG2-A16-CD81EGFP
Conditions: human, HepG2-A16-CD81EGFP cells; read-out: INHIBITION
Outline: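 Uninfected HepG2-A16-CD81EGFP cells, 3 × 10^3 per well, 1536-well, plated on prespotted compound at 10 μM final, parasite-free screening media added to match infected plates; puromycin 10 μM positive, DMSO 0.5% negative; run in parallel with 48 h PbLuc assay at 37 °C, 5% CO2; viability by CellTiter-Glo luminescence, normalized to controls.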

Structure (SMILES)	cytotoxicity at 10 µM [%]
O=C(c1nc(Cc2c[nH]c3ccccc23)no1)N1CCOCC1	11.1
C[C@@H](O)CNC(=O)c1nc(CC(=O)Nc2cccc(C(F)(F)F)c2)no1	8.35
CC1=Nc2c(c(=O)[nH]n2C(C)C)C(c2ccsc2)S1 (stereo not given)	-2.92
Cn1c(CN2CCOCC2)cc(=O)c(O)c1CN1CCCCC1	-3.15
Cc1noc(C)c1C(=O)Nc1ccc2ncn(CC(C)C)c(=O)c2c1	8.75
Cc1n[nH]/c(=N\C(=O)c2c3c(nc4onc(C)c24)CCC3)s1	-1.88
COC(=O)Cn1cccc(S(=O)(=O)N2CCC(C)CC2)c1=O	-2.85
CC(C)(C)C(=O)Cn1nc(-c2ccccc2F)ccc1=O	-8.46
O=C(NCCCN1CCOCC1)c1cccc(OCc2ccccc2)c1	-4.87
COc1ccc(N2CCN(C(=O)C(C)n3cc(Br)cn3)CC2)cc1 (stereo not given)	11.4
COCCNc1cc(C)nn2cnnc12	-1.63
Cn1c(=O)oc2cc(S(=O)(=O)N3CCCCC3)c(Cl)cc21	19
CCn1ncc(CN(C)C(=O)c2ccn(C)n2)c1C	6.5
COc1cc(C2SCC(=O)Nc3[nH]ncc32)cc2c1OCO2 (stereo not given)	5.28
CCNC(=O)c1nnc2ccc(N3CCOCC3)cc2n1	3.56
O=C(CC1CC1)N1C[C@@H](O)[C@H](N2CCN(c3ccccc3)CC2)C1	-0.38
CC(C)(C)c1cc(C(=O)N2CCC(c3cnccn3)CC2)[nH]n1	0.775
O=C(CC1CCCC1)N1CCCC1c1ccc(CN2CCOCC2)cn1 (stereo not given)	1.37
O=C1Nc2ccccc2CNC12CCN(CC1CCCC1)CC2	6.39
CC(C)CNC(=O)c1cc(C2CC2)nc2c1c(C1CCCN1)nn2C (stereo not given)	15.9
O=C(N1CCCCC1)N1CCN(c2ccc(Cl)nn2)C(=O)C1	8.24
O=S(=O)(N1CCCCC1)N1CCCN(CC2CCCO2)CC1 (stereo not given)	-3.94
CN(Cc1ccccc1F)C(=O)COC(=O)c1cc(Cl)c[nH]1	12.4
CC(=O)c1c(C)cc(C)c(CS(=O)(=O)c2nccn2C)c1C	-4.28
FC(F)(F)C1CCCn2c(CNCc3cccs3)nnc21 (stereo not given)	3.79
Cc1n[nH]c(C)c1NC(=O)CN1CCCC1Cn1cncn1 (stereo not given)	15.5
COc1cccc(CNCCc2cc(F)cc3c2OCOC3)c1OC	4.32

Structure (SMILES)	cytotoxicity at 10 µM [%]
COc1cccc(CNCCNS(=O)(=O)Cc2ccccc2)c1	13.4
COc1ccc(C)c2c1N(C(=O)c1ccc3nnc(C)n3c1)CCC2	2.84
CCOc1ccc(NC(=O)N2CCC(n3cncn3)CC2)cc1Cl	-7.22
Cc1cnn(CCCNCc2csc(COc3ccccc3)n2)c1	5.34
CS(=O)(=O)c1cc(S(N)(=O)=O)ccc1NCC1CCCO1 (stereo not given)	6.26
CN(Cc1ccco1)Cc1ccccc1CNC(=O)c1ccc[nH]1	-4.11
CCc1ncc2c(n1)CN(Cc1nnc(C)o1)CC2	-12.1
Cn1ccc(-c2cc(C(=O)N3CCOCC3)c3ccccn23)n1	7.9
COCCNC(=O)[C@H]1C[C@@H]2CCN(Cc3ccoc3)C[C@H]2O1	2.31
COc1ncccc1C1CC(=O)NCc2nc3ccccn3c21 (stereo not given)	-5.72
N#Cc1c(C2CCOC2)cc(-c2ccc(N3CCCCC3)cc2)nc1N (stereo not given)	-8.78
Nc1cc(C(=O)N2CCOC(Cc3cccc(C(F)(F)F)c3)C2)ccn1 (stereo not given)	-1.97
O=C(O)C1(Oc2cccc(F)c2)CCN(c2ccncc2)CC1	0.423
Cc1cc(CN(C)c2nc(-c3ccco3)nc3c2CCN(C)CC3)on1	9.34
Cc1c[nH]c(CN(C)C(=O)[C@@]23CNC[C@@H]2CN(c2ncccn2)C3)n1	-2.4
Cc1nnc(N2CCC(CCn3ccnc3C)CC2)o1	-8.14
O=C1CC(c2ncc(-c3ccc4c(c3)OCCO4)[nH]2)CN1C1CC1 (stereo not given)	-4.62
Cc1cnc(C)c(N2CCN(CCCc3[nH]nc(C)c3C)CC2)n1	-10
O=C(O)c1ccnc(-c2ccnc(N3CCC(F)(F)CC3)n2)c1	-12.3
NCCN1C(=O)CC[C@H]2CN(Cc3ccc4occc4c3)CC[C@H]21	-1.14
CC(=O)NCCn1ccnc1-c1cccc(C(C)N(C)C)c1 (stereo not given)	2.4
Cc1cc(C(=O)N2C[C@@H](CN3CCOCC3)C[C@H](CO)C2)nc(C)n1	3.63
O=C(NCc1ccccc1-n1cccn1)C1CC2(CCNCC2)CN1 (stereo not given)	-0.413
CCCc1nc(CN(CC)C(=O)c2ccc(OC)c(OC)c2)no1	-6.93
COc1ccccc1OCCCN1CC=C(c2cnn(C)c2)CC1	8.32
CCCN(Cc1nccn1C)C(=O)c1cc(C(C)C)on1	4.24
CCn1cncc1CNC(=O)c1ccc(C2CCCN2C(=O)COC)s1 (stereo not given)	6.48

Structure (SMILES)	cytotoxicity at 10 µM [%]
CCc1cc(N2CCC(NCCc3nc(C)c(C)s3)CC2)nc(C)n1	0.902
CC(C)(C)NC(=O)c1ccccc1NC(=O)c1ccncc1	-10.3
O=C(O)C(c1ccc2c(c1)OCCO2)N1CCC(N2CCOCC2)CC1 (stereo not given)	-0.809
O=C(c1cc(=O)[nH]c(=O)[nH]1)N1CCCCC1c1ccc(F)cc1 (stereo not given)	-10.2
CC(C)c1nc(C2CCCN(C(=O)c3ccc(N(C)C)nn3)C2)no1 (stereo not given)	-9.71
CCN(CC)c1ccc(C(=O)N2CCC(c3nc(C)no3)CC2)cn1	-7.42
CN(CC(=O)N1CCCC1)C(=O)Cc1csc(-c2ncccn2)n1	-9.51
O=C(NCc1ccc(-c2ccn[nH]2)cc1)N1CCC(N2CCCC2)C1 (stereo not given)	-8.35
Cc1cccc(-c2ccc(C(=O)NCC(C)(C)C(N)=O)c(=O)[nH]2)c1	-10.5
CNC(=O)C1CCC(NC(=O)N(C)Cc2c(C)noc2C)CC1 (stereo not given)	-13.7
O=C(Nc1cn[nH]c1)c1ccc(O)nc1	-1.09
CC(C)c1nc(C2CCCN2CC(=O)N2CCNC2=O)no1 (stereo not given)	-8.96
CC(NC(=O)NCCn1ccnc1)c1ccc2c(c1)NC(=O)CO2 (stereo not given)	-7.36
COc1ccc2cc(C(=O)N3CCCCC3CC(N)=O)[nH]c2c1 (stereo not given)	-12.3
O=C(NCCNC(=O)c1scnc1Cl)c1ccccc1	8.45
CCc1n[nH]c(C2CN(Cc3nccn3CC)CCO2)n1 (stereo not given)	-1.85
CC(C)c1nccn1C1CCCN(C(=O)c2ccc3[nH]nnc3c2)C1 (stereo not given)	1.9
O=C1CCCCN1c1cccc(CNC2CCCC2)c1	6.86
CN(Cc1cn2c(n1)CN(C(=O)CC1CC1)CC2)Cc1ccco1	-2.21
CC(=O)N1CC(=O)N(c2cnn(C)c2)CC12CCN(CC1CC1)C2 (stereo not given)	-2.58
CNC(=O)[C@H]1C[C@@H]2CN(S(=O)(=O)c3ccccc3)C[C@@H]2N1C	-5.27
O=C(c1cccc(Cl)c1)N1CC[C@H]2[C@H]1CCN2CC1CCOCC1	-0.696
CC(=O)N1[C@H](CN(C)C)C[C@@H]2CN(C(=O)c3cccc(F)c3)CC[C@@H]21	5.85
CS(=O)(=O)NCc1cnc2n1CCN(Cc1ccsc1)CC2	-7.96
CCOc1ccc(C(=O)N2C[C@@H]3CC[C@H]2CN(C(=O)C2CCC2)C3)cc1	-4.68
c1ccc(CNc2ncc(CN3CC[C@@H]4CC[C@H](C3)N4)cn2)cc1	-3.8
